The structures appear in SMILES notation.
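Note: active if original authors judged signal statistically different from baseline.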

The first assay deals with T1, UniProt Q8VGM2.
T1 sequence (whole entry): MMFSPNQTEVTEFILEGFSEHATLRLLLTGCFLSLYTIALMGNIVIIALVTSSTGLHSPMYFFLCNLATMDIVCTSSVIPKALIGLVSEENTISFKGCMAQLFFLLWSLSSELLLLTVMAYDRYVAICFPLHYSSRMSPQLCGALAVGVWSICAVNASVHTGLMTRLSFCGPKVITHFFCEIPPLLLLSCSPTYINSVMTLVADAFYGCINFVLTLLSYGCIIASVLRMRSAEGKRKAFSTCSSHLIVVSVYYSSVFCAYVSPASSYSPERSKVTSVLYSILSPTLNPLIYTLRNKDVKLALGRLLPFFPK
To be noted: stereoisomer not certain. The procedure, abridged:
(§1)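 Each receptor–molecule pair is labelled responsive or non-responsive (inactive) according to whether the original authors judged the measured signal statistically different from baseline. The data were taken from the main text and supplementary material of published papers and checked for typos and inconsistencies. Assay methods differed by source, with transient luciferase assays in mammalian cell lines being common.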
Regarding `C=C(C)C1CCC(C)C(=O)C1` (stereo unspecified), the “odorant receptor agonist call” value is “inactive”.

As to `CCC(C(=O)O)c1ccccc1` (stereo unspecified), the “odorant receptor agonist call” value was “inactive”.

Consider `O=c1ccc2ccccc2o1`, for which the “odorant receptor agonist call” value is “inactive”.

Take `CCCCCO`: the “odorant receptor agonist call” value was “inactive”.

Consider `CCCCCCCC(=O)[O-].[H+]`, for which the “odorant receptor agonist call” value was “inactive”.

For the compound `CCCC(C)=O`, the “odorant receptor agonist call” value is “inactive”.

With `CC(C)=CCCC(C)CCO` (stereo unspecified), the “odorant receptor agonist call” value is “inactive”.

For the compound `O=C1Cc2ccccc2O1`, the “odorant receptor agonist call” value was “inactive”.

Consider `CCOC(=O)C(C)C`, for which the “odorant receptor agonist call” value is “inactive”.

For the compound `COc1cc(C(=O)O)ccc1O`, the “odorant receptor agonist call” value was “inactive”.

Consider `CCCCCCC(=O)[O-].[H+]`, for which the “odorant receptor agonist call” value is “inactive”.

Regarding `CCCCOC(=O)C(C)OC(=O)CCC` (stereo unspecified), the “odorant receptor agonist call” value was “inactive”.

In a further assay the target is T2, UniProt Q8VGP6.
T2 sequence (whole entry): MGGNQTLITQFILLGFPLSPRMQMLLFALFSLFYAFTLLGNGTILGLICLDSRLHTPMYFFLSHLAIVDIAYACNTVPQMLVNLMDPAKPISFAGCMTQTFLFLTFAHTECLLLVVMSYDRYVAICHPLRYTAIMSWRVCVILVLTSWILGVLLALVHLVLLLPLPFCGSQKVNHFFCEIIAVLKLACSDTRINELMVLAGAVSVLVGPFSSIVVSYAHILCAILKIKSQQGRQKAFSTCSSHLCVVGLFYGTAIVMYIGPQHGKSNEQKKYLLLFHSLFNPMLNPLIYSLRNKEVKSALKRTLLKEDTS
To be noted: stereoisomer not certain. The procedure, abridged: as §1
In the case of `C=C(C)C1CCC(C)C(=O)C1` (stereo unspecified), the “odorant receptor agonist call” value was “inactive”.

For `CCC(C(=O)O)c1ccccc1` (stereo unspecified), the “odorant receptor agonist call” value is “inactive”.

For the compound `O=c1ccc2ccccc2o1`, the “odorant receptor agonist call” value is “inactive”.

On to `CCCCCO`, for which the “odorant receptor agonist call” value is “inactive”.

With `CCCCCCCC(=O)[O-].[H+]`, the “odorant receptor agonist call” value is “inactive”.

With `CCCC(C)=O`, the “odorant receptor agonist call” value is “inactive”.

As for `CC(C)=CCCC(C)CCO` (stereo unspecified), the “odorant receptor agonist call” value was “inactive”.

With `O=C1Cc2ccccc2O1`, the “odorant receptor agonist call” value is “inactive”.

For the compound `CCOC(=O)C(C)C`, the “odorant receptor agonist call” value is “inactive”.

With `COc1cc(C(=O)O)ccc1O`, the “odorant receptor agonist call” value was “inactive”.

Regarding `CCCCCCC(=O)[O-].[H+]`, the “odorant receptor agonist call” value was “inactive”.

As for `CCCCOC(=O)C(C)OC(=O)CCC` (stereo unspecified), the “odorant receptor agonist call” value is “inactive”.

In another assay the target is T3, UniProt Q8VGQ3.
T3 sequence (whole entry): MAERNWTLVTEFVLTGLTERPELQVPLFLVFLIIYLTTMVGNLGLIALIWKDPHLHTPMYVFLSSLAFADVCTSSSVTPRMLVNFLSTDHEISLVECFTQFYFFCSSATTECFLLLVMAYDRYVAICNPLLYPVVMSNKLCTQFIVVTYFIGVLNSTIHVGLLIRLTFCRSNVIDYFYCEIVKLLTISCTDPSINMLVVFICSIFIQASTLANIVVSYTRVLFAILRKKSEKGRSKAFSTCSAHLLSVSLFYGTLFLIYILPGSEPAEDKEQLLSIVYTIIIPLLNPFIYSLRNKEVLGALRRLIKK
Conditions: stereoisomer not certain. The procedure, abridged:
as §1
For the compound `C=C(C)C1CCC(C)C(=O)C1` (stereo unspecified), the “odorant receptor agonist call” value was “active”.

Turning to `CCC(C(=O)O)c1ccccc1` (stereo unspecified), the “odorant receptor agonist call” value is “inactive”.

With `O=c1ccc2ccccc2o1`, the “odorant receptor agonist call” value was “inactive”.

Turning to `CCCCCO`, the “odorant receptor agonist call” value is “inactive”.

With `CCCCCCCC(=O)[O-].[H+]`, the “odorant receptor agonist call” value is “inactive”.

With `CCCC(C)=O`, the “odorant receptor agonist call” value is “inactive”.

With `CC(C)=CCCC(C)CCO` (stereo unspecified), the “odorant receptor agonist call” value is “inactive”.

`O=C1Cc2ccccc2O1`: the “odorant receptor agonist call” value is “inactive”.

With `CCOC(=O)C(C)C`, the “odorant receptor agonist call” value was “inactive”.

Regarding `COc1cc(C(=O)O)ccc1O`, the “odorant receptor agonist call” value is “inactive”.

Regarding `CCCCCCC(=O)[O-].[H+]`, the “odorant receptor agonist call” value is “inactive”.

`CCCCOC(=O)C(C)OC(=O)CCC` (stereo unspecified): the “odorant receptor agonist call” value is “inactive”.

The target of a further assay is T4, UniProt Q8VGT4.
T4 sequence (whole entry): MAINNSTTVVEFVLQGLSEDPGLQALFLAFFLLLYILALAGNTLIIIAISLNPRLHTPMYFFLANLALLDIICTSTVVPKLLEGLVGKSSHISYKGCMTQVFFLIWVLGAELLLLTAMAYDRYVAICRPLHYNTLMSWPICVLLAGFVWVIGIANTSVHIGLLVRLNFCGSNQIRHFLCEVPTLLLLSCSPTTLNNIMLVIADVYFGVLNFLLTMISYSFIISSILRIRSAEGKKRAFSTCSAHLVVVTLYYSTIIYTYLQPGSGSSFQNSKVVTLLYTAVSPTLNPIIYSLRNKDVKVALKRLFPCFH
To be noted: stereoisomer not certain. Summed up:
as §1
For `C=C(C)C1CCC(C)C(=O)C1` (stereo unspecified), the “odorant receptor agonist call” value is “inactive”.

As for `CCC(C(=O)O)c1ccccc1` (stereo unspecified), the “odorant receptor agonist call” value was “inactive”.

With `O=c1ccc2ccccc2o1`, the “odorant receptor agonist call” value is “inactive”.

On to `CCCCCO`, for which the “odorant receptor agonist call” value is “inactive”.

In the case of `CCCCCCCC(=O)[O-].[H+]`, the “odorant receptor agonist call” value is “inactive”.

Turning to `CCCC(C)=O`, the “odorant receptor agonist call” value is “inactive”.

Regarding `CC(C)=CCCC(C)CCO` (stereo unspecified), the “odorant receptor agonist call” value is “inactive”.

Take `O=C1Cc2ccccc2O1`: the “odorant receptor agonist call” value is “inactive”.

Consider `CCOC(=O)C(C)C`, for which the “odorant receptor agonist call” value is “inactive”.

As to `COc1cc(C(=O)O)ccc1O`, the “odorant receptor agonist call” value is “inactive”.

On to `CCCCCCC(=O)[O-].[H+]`, for which the “odorant receptor agonist call” value is “inactive”.

Turning to `CCCCOC(=O)C(C)OC(=O)CCC` (stereo unspecified), the “odorant receptor agonist call” value is “inactive”.

In another assay the target is T5, UniProt Q8VGU3.
T5 sequence (whole entry): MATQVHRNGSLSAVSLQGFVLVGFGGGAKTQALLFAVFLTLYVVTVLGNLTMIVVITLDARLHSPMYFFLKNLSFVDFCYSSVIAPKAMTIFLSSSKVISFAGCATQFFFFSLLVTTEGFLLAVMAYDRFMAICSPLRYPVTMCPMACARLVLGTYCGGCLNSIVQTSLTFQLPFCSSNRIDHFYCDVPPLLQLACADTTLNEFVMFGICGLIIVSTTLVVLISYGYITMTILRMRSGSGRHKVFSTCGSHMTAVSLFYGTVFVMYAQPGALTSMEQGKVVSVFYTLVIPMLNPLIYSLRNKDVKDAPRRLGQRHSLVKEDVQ
Conditions: stereoisomer not certain. The procedure, abridged:
as §1
As to `C=C(C)C1CCC(C)C(=O)C1` (stereo unspecified), the “odorant receptor agonist call” value was “inactive”.

With `CC(=O)OCCc1ccccc1`, the “odorant receptor agonist call” value was “inactive”.

As for `C1CCOCC1`, the “odorant receptor agonist call” value was “inactive”.

Take `O=C([O-])CCCCCCCC(=O)[O-].[H+].[H+]`: the “odorant receptor agonist call” value was “inactive”.

As to `OCC=Cc1ccccc1`, the “odorant receptor agonist call” value is “inactive”.

In the case of `CCCCC=O`, the “odorant receptor agonist call” value was “inactive”.

As for `C=CC(=O)CCCCC`, the “odorant receptor agonist call” value was “inactive”.

Turning to `CCCCCCC=CC=O`, the “odorant receptor agonist call” value was “inactive”.

The record behind these values is the M2OR odorant receptor database.
